≈ marks a conversion by molar mass, not a printed value. Calls of active or inactive are those of the source. The rule behind the calls is not given here.
Experiments:
[1] = test system: SH-SY5Y; assay: Neuroprotective activity in human SH-SY5Y cells assessed as prevention of oligomycin induced cell damage by measuring cell viability at 0.1 to 5 uM incubated for 24 hrs in presence of oligomycin by MTT assay; assay type: functional, cell-based; settings: dose 0.1-5 µM
Summary of the method: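 SH-SY5Y cells (~7000/well) co-incubated 24 h at 37 °C in 2% FBS medium with toxic stimulus (NMDA 250 μM or oligomycin 2.5 μM) plus compound at 0.1–5 μM. Viability by MTT, expressed as % of control.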

[2] = test system: LoVo; assay: Cytotoxicity against human LoVo cells assessed as reduction in cell survival rate at 100 uM incubated for 48 to 72 hrs by MTT assay; assay type: toxicity, cell-based; settings: time 48-72 hrs
Summary of the method: (§1)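 Cancer lines grown in Ham's F-12K or DMEM with 10% FBS, used in exponential growth; seeded 2500 cells/well, exposed to 0.1–100 μM for 24, 48 and 72 h continuous. Viability by CellTiter 96 AQueous One (tetrazolium) absorbance at 490 nm; three independent experiments in quadruplicate, % survival vs untreated.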

[3] = target: Sigma intracellular receptor 2 (Homo sapiens, UniProt Q5BJF2); assay: Displacement of [3H]DTG from sigma 2 receptor (unknown origin) assessed as inhibition constant by scintillation counting analysis
Summary of the method: (§2)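 Radioligand displacement at S1R with [3H](+)pentazocine (15 nM) and at S2R with [3H]DTG (25 nM); S2R assay includes 1 μM cold (+)pentazocine to mask S1R sites. Bound radioactivity counted by scintillation. IC50 and Hill slope from non-linear Hill fit of competition curves; Ki by Cheng–Prusoff using radioligand concentration and KD from Scatchard plot.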

[4] = test system: PANC-1; assay: Cytotoxicity against human PANC-1 cells assessed as reduction in cell survival rate at 100 uM incubated for 48 to 72 hrs by MTT assay; assay type: toxicity, cell-based; settings: panc-1, 100 µM, time 48-72 hrs; summary of the method: as §1
[5] = Toxicity in Zebrafish embryos assessed as normal and vital phenotype at 0.1 to 1 uM incubated for 5 days by Teratogenic test; set-up: species or system Danio rerio, Embryo; settings: in vivo, 120 h, dose 0.1-1 µM, time 5 day
Summary of the method: (§3)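 Tg(GFAP:GFP) zebrafish embryos, 8 per group, exposed from 1 h post-fertilization to increasing compound concentrations at 28 °C for about 5 days without medium change; mortality, developmental defects and morphology score assessed at 5 dpf.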

[6] = test system: PC-12; assay: Cytotoxicity against rat PC12 cells assessed as reduction in cell viability at <5 uM incubated for 24 hrs by MTT assay; assay type: toxicity, cell-based; settings: pc-12, 24 h
[7] = target: Sigma non-opioid intracellular receptor 1 (Homo sapiens, UniProt Q99720); assay: Displacement of [3H]-(+)-pentazocine from sigma 1 receptor (unknown origin) assessed as inhibition constant by scintillation counting analysis; summary of the method: as §2
[8] = Lipophilicity, logP of the compound; assay type: physicochemical; settings: octanol/water
[9] = target: Glutamate [NMDA] receptor (Homo sapiens) (UniProt Q05586+Q12879+Q13224+O15399+O60391+Q14957+Q8TCU5); assay: Displacement of [3H]CGP39653 from human NMDAR at 25 nM by scintillation counting analysis; assay type: protein-complex assay
Summary of the method: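 NMDA receptor binding with [3H]CGP39653 (5 nM) as radioligand, test compound at 25 nM; displacement read by scintillation counting and reported as % inhibition of control specific binding.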

[10] = Thermodynamic solubility of the compound in KH2PO4/Na2HPO4 buffer at pH 7.4 incubated for 24 hrs; assay type: physicochemical; settings: read-out: Therm_solubility
Summary of the method: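 10 mM DMSO stock diluted 1:100 into buffer (HCl/KCl pH 1.2; KH2PO4/NaOH pH 6.8; KH2PO4/Na2HPO4 pH 7.4), 1% v/v DMSO final; shaken 24 h at 1200 rpm, filtered through 0.45 μm polycarbonate membrane, filtrate diluted 1:1 with MeOH and analysed.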

[11] = Toxicity in Zebrafish embryos assessed as variation in embryo morphology score at 10 uM incubated for 5 days by Teratogenic test; set-up: species or system Danio rerio; settings: in vivo, 120 h, time 5 day; summary of the method: as §3
[12] = test system: PC-12; assay: Neuroprotective activity in rat PC12 cells assessed as induction of NGF-mediated neurite outgrowth at 0.5 uM by neurite outgrowth assay (Rvb=26 +/- 4%); assay type: functional
Summary of the method: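 PC12 cells stimulated with NGF (2.5 nM) and treated with compound up to 5 μM, alone or after pre-treatment with S1R antagonist NE-100 (3 μM); read-out is percentage of cells bearing neurite sprouts; mean ± SEM of three independent experiments.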

[13] = Toxicity in Zebrafish embryos assessed as morphological abnormality by observing poor pigmentation at 10 uM incubated for 5 days by Teratogenic test; set-up: species or system Danio rerio, Embryo; settings: in vivo, 120 h, time 5 day; summary of the method: as §3
[14] = Toxicity in Zebrafish embryos assessed as morphological abnormality by observing oedema at 10 uM incubated for 5 days by Teratogenic test; set-up: species or system Danio rerio, Embryo; settings: in vivo, 120 h, time 5 day; summary of the method: as §3
[15] = test system: PC-12; assay: Cytotoxicity against rat PC12 cells assessed as reduction in cell viability at <1 uM incubated for 24 hrs by MTT assay; assay type: toxicity, cell-based; settings: pc-12, 24 h
[16] = Toxicity in Zebrafish embryos assessed as morphological abnormality by observing inflated swim bladder at 10 uM incubated for 5 days by Teratogenic test; assay type: tissue-based, Danio rerio, Embryo; settings: in vivo, 120 h, time 5 day; summary of the method: as §3

Chain of Sigma intracellular receptor 2 (Q5BJF2 whole entry): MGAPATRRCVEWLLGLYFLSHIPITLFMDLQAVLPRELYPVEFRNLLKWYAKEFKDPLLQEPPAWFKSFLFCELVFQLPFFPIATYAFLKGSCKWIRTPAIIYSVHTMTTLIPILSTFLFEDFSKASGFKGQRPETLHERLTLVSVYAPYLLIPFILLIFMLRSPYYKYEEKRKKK
Chain of Sigma non-opioid intracellular receptor 1 (Q99720 whole entry): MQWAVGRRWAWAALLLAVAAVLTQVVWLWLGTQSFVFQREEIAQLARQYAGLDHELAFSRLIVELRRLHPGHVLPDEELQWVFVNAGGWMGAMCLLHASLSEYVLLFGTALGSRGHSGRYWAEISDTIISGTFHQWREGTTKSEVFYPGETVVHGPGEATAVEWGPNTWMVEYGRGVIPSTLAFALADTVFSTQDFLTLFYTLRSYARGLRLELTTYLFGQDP

Row | SMILES | Activity [1] | Activity [2] [%] | Ki [3] [nM] | Activity [4] [%] | Activity [5] | Activity [6] | Ki [7] [nM] | logP [8] | Activity [9] [%] | solubility thermodynamic at 24 h [10] [µg/mL] | Activity [11] | Activity [12] [%] | Activity [13] | Activity [14] | Activity [15] | Activity [16]
1 | c1ccc(CC2CCN(CCCOc3ccccc3)CC2)cc1 | inactive | 40 | 88 | 20 | Non-Toxic | Non-Toxic | 1.1 | 4.38 | < 11.9 | 2800 (≈ 9.05 mM) | Non-Toxic | – | – | – | – | –
2 | c1ccc(CC2CCN(CCOc3ccccc3)CC2)cc1 | inactive | 40 | 72 | 20 | Non-Toxic | – | 0.93 | 4 | < 11.9 | 7800 (≈ 26.4 mM) | Toxic | 37 | Toxic | Toxic | Non-Toxic | Toxic

— ChEMBL document CHEMBL5331102, “Novel S1R agonists counteracting NMDA excitotoxicity and oxidative stress: A step forward in the discovery of neuroprotective agents” (Eur J Med Chem, 2023)
